Assay results published in ChEMBL document CHEMBL1140312, “Synthesis and biological evaluation of geminal disulfones as HIV-1 integrase inhibitors” (J Med Chem, 2005).

Key:
[1] = target: T1, Human immunodeficiency virus type 1 integrase (Human immunodeficiency virus 1, UniProt Q7ZJM1); assay: Inhibitory concentration against 3'processing of HIV-1 Integrase
HeLa [2] = assay: Antiviral activity against human immuno deficiency virus type 1 in HeLa H1-JC.37 cells; format: functional, cell-based
In short: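 HIV-1 focal infectivity assay in HeLa H1-JC.37 indicator cells (HeLa CD4 expressing human CCR5, naturally CXCR4). Foci immunostained with monoclonal antibody 22-6 at 1/800 and counted under a dissecting microscope at 30× to 100×. Plotted as percentage of no-drug control foci against inhibitor concentration; EC50 from best-fit line of linear portion; at least three separate experiments.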

[3] = target: T1, Human immunodeficiency virus type 1 integrase; assay: Inhibitory concentration against integration of HIV-1 Integrase
HeLa [4] = assay: Cytotoxicity for HeLa H1-JC.37 cells using MTS assay; format: functional, cell-based; settings: Homo sapiens
In short: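 HeLa H1-JC.37 cell proliferation measured by MTS assay under manufacturer's recommended conditions. Data plotted as percentage of no-drug control against inhibitor concentration; IC50 for 50% inhibition of proliferation taken from best-fit line of linear portion of plot; at least two separate experiments.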

HeLa [5] = assay: Ratio of cytotoxicity for HeLa H1-JC.37 cells (IC50) to antiviral activity against HIV-1 (EC50); format: functional, Homo sapiens
In short: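 Ratio of cytotoxic IC50 to antiviral EC50 in HeLa H1-JC.37 cells (HeLa CD4 expressing CCR5). EC50 came from an HIV-1 focal infectivity assay: mAb 22-6 (1/800) immunostaining, foci counted at 30× to 100×, best-fit linear portion of % no-drug control foci versus concentration, at least three experiments. IC50 came from an MTS proliferation assay, same fitting, at least two experiments.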

T1 sequence (Q7ZJM1 whole entry): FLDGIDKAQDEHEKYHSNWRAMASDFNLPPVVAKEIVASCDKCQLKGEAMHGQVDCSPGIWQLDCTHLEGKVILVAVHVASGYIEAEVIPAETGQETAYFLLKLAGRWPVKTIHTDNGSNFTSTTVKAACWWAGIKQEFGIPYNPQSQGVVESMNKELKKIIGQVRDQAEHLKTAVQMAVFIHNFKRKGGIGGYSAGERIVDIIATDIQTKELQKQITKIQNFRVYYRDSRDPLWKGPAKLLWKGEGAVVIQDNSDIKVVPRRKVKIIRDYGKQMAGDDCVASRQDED

Compound	IC50 [1] [µM]	EC50 (HeLa [2]) [µM]	IC50 [3] [µM]	IC50 (HeLa [4]) [µM]	Selectivity index (HeLa [5])
O=C(O)C(=O)CC(=O)c1cc(OCc2ccccc2)cc(OCc2ccccc2)c1	> 1000	0.78			
O=S(=O)(/C=C/c1ccc(OCc2ccccc2)c(OCc2ccccc2)c1)CS(=O)(=O)/C=C/c1ccc(OCc2ccccc2)c(OCc2ccccc2)c1	700		700		
O=S(=O)(/C=C/c1ccc(O)c(O)c1)CS(=O)(=O)/C=C/c1ccc(O)c(O)c1	4	2.4	5	187	78
COc1cc(/C=C/S(=O)(=O)CS(=O)(=O)/C=C/c2ccc(C(C)=O)c(OC)c2)ccc1C(C)=O	> 1000		> 1000		
O=S(=O)(/C=C/c1cc(O)c(O)c(O)c1)CS(=O)(=O)/C=C/c1cc(O)c(O)c(O)c1	1.8	0.3	0.9	169	563
COc1cc(/C=C/S(=O)(=O)CS(=O)(=O)/C=C/c2cc(O)c(O)c(OC)c2)cc(O)c1O	50	1.3	50	29	22
COc1cc(/C=C/S(=O)(=O)CS(=O)(=O)/C=C/c2ccccc2)cc(O)c1O	80	4.5	80	19	4.3
